Biological target: Prothrombin (Bos taurus, UniProt P00735)
Test: Bovine thrombin concentration at which clotting time was prolonged 2x over the control.
Assay type: functional
Conditions: read-out: I50
Method in brief: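 Clotting assay at 25 °C. The read-out was the time from thrombin addition to clot formation.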

Compound | IC50
CN(C)c1cccc2c(S(=O)(=O)NC(CCCN=C(N)N)C(=O)N3CCCCC3)cccc12 (stereo not drawn) | 1 µM
COc1ccc(CNC(=O)C(CCCN=C(N)N)NS(=O)(=O)c2cccc3c(N(C)C)cccc23)cc1 (stereo not drawn) | 500 µM
CCCCNC(=O)C(CCCN=C(N)N)NS(=O)(=O)c1cccc2c(N(C)C)cccc12 (stereo not drawn) | 2.1 µM
CN(C)c1cccc2c(S(=O)(=O)NC(CCCNC(=N)N)C(=O)N3CCOCC3)cccc12 (stereo not drawn) | 0.6 µM
CC1CCN(C(=O)C(CCCN=C(N)N)NS(=O)(=O)c2ccc3ccccc3c2)CC1 (stereo not drawn) | 4.5 µM
N=C(N)NCCCC(NS(=O)(=O)c1ccc2ccccc2c1)C(=O)N1CCOCC1 (stereo not drawn) | 20 µM
CCC1CCN(C(=O)C(CCCN=C(N)N)NS(=O)(=O)c2ccc3ccc(O)cc3c2)CC1 (stereo not drawn) | 6 µM
CC(C)NC(=O)C(CCCN=C(N)N)NS(=O)(=O)c1cccc2c(N(C)C)cccc12 (stereo not drawn) | 1100 µM
CN(C)c1cccc2c(S(=O)(=O)NC(CCCNC(=N)N)C(=O)N3Cc4ccccc4C3)cccc12 (stereo not drawn) | 0.67 µM
CCC1CCN(C(=O)C(CCCNC(=N)N)NS(=O)(=O)c2ccc3c(c2)OCCCO3)CC1 (stereo not drawn) | 5 µM
CN(C)c1cccc2c(S(=O)(=O)NC(CCCN=C(N)N)C(=O)N3CCCCCCC3)cccc12 (stereo not drawn) | 1 µM
CCCCN(CC)C(=O)C(CCCN=C(N)N)NS(=O)(=O)c1cccc2c(N(C)C)cccc12 (stereo not drawn) | 50 µM
CCC1CCN(C(=O)C(CCCNC(=N)N)NS(=O)(=O)c2ccc3cc(OC)ccc3c2)CC1 (stereo not drawn) | 0.2 µM
CN(C)c1cccc2c(S(=O)(=O)NC(CCCNC(=N)N)C(=O)N3CCCC3)cccc12 (stereo not drawn) | 3.3 µM
CC1CCN(C(=O)C(CCCN=C(N)N)NS(=O)(=O)c2ccc3c(c2)OCCCO3)CC1 (stereo not drawn) | 8 µM
CCC1CCN(C(=O)C(CCCN=C(N)N)NS(=O)(=O)c2ccc(OC)c3ccccc23)CC1 (stereo not drawn) | 2 µM
CCC1CCN(C(=O)C(CCCN=C(N)N)NS(=O)(=O)c2ccc3cc(OC)c(OC)cc3c2)CC1 (stereo not drawn) | 0.15 µM
CCC1CCN(C(=O)C(CCCNC(=N)N)NS(=O)(=O)c2cccc3c(C#N)cccc23)CC1 (stereo not drawn) | 6 µM
CC1CCN(C(=O)C(CCCNC(=N)N)NS(=O)(=O)c2cccc3c2CCCC3)CC1 (stereo not drawn) | 1 µM
COc1cccc2cccc(S(=O)(=O)NC(CCCN=C(N)N)C(=O)N3CCC(C)CC3)c12 (stereo not drawn) | 4 µM
CCCCN(C)C(=O)C(CCCN=C(N)N)NS(=O)(=O)c1cccc2ccccc12 (stereo not drawn) | 50 µM
N=C(N)NCCCC(NS(=O)(=O)c1cccc2ccccc12)C(=O)N1CCC(c2ccccc2)CC1 (stereo not drawn) | 100 µM

Compound | IC50
CCCCN(C)C(=O)C(CCCNC(=N)N)NS(=O)(=O)c1cccc2c(N(C)C)cccc12 (stereo not drawn) | 2 µM
CCC1CCN(C(=O)C(CCCN=C(N)N)NS(=O)(=O)c2cccc3c([N+](=O)[O-])cccc23)CC1 (stereo not drawn) | 1 µM
CCC1CCN(C(=O)C(CCCNC(=N)N)NS(=O)(=O)c2ccc3c(c2)CCCC3)CC1 (stereo not drawn) | 0.7 µM
CCOc1cc2ccc(S(=O)(=O)NC(CCCN=C(N)N)C(=O)N3CCC(CC)CC3)cc2cc1OCC (stereo not drawn) | 5.5 µM
CCC1CCN(C(=O)C(CCCN=C(N)N)NS(=O)(=O)c2ccc3ccc(=O)oc3c2)CC1 (stereo not drawn) | 20 µM
CCC1CCN(C(=O)C(CCCN=C(N)N)NS(=O)(=O)c2ccc3cc(C)ccc3c2)CC1 (stereo not drawn) | 0.5 µM
CCCC1CCN(C(=O)C(CCCN=C(N)N)NS(=O)(=O)c2cccc3c(N(C)C)cccc23)CC1 (stereo not drawn) | 1 µM
CCOCCNC(=O)C(CCCN=C(N)N)NS(=O)(=O)c1cccc2c(N(C)C)cccc12 (stereo not drawn) | 5 µM
CC(C)C1CCN(C(=O)C(CCCN=C(N)N)NS(=O)(=O)c2cccc3c(N(C)C)cccc23)CC1 (stereo not drawn) | 1 µM
CC1CCCCN1C(=O)C(CCCN=C(N)N)NS(=O)(=O)c1cccc2c(N(C)C)cccc12 (stereo not drawn) | 1.3 µM
CCC1CCN(C(=O)C(CCCN=C(N)N)NS(=O)(=O)c2ccc3ccccc3c2OC)CC1 (stereo not drawn) | 0.4 µM
CCC1CCN(C(=O)C(CCCN=C(N)N)NS(=O)(=O)c2ccc3cc4c(cc3c2)OCCO4)CC1 (stereo not drawn) | 10 µM
CC1CCN(C(=O)C(CCCN=C(N)N)NS(=O)(=O)c2cccc3ccccc23)CC1 (stereo not drawn) | 4 µM
CCC1CCN(C(=O)C(CCCN=C(N)N)NS(=O)(=O)c2ccc3c(c2)C(=O)c2ccccc2C3=O)CC1 (stereo not drawn) | 1.5 µM
CN(C)c1cccc2c(S(=O)(=O)NC(CCCNC(=N)N)C(=O)N3CCC(C(C)(C)C)CC3)cccc12 (stereo not drawn) | 2 µM
CC(C)CNC(=O)C(CCCNC(=N)N)NS(=O)(=O)c1cccc2c(N(C)C)cccc12 (stereo not drawn) | 100 µM
COCCNC(=O)C(CCCNC(=N)N)NS(=O)(=O)c1cccc2c(N(C)C)cccc12 (stereo not drawn) | 4 µM
CCOc1cccc2c(S(=O)(=O)NC(CCCNC(=N)N)C(=O)N3CCC(CC)CC3)cccc12 (stereo not drawn) | 0.1 µM
COC1CCN(C(=O)C(CCCN=C(N)N)NS(=O)(=O)c2cccc3c(N(C)C)cccc23)CC1 (stereo not drawn) | 4 µM
CCCOc1cccc2c(S(=O)(=O)NC(CCCNC(=N)N)C(=O)N3CCC(CC)CC3)cccc12 (stereo not drawn) | 0.5 µM
CCCCN(CCCC)C(=O)C(CCCNC(=N)N)NS(=O)(=O)c1cccc2c(N(C)C)cccc12 (stereo not drawn) | 40 µM

Biological target: Prothrombin (Bos taurus) (UniProt P00735)
Test: Percentage of rate of hydrolysis in 4 hr incubation by thrombin
Assay type: functional
Conditions: not given
Method in brief: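 Test compounds at 1 mM in 0.1 M Tris-HCl, pH 8.0, were incubated with thrombin (100 units in a 1.0 mL reaction) at 37 °C for 4 h. Hydrolysis rate was followed titrimetrically with a pH-stat and automatic burette at 37 °C and pH 8.0.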

Compound | Hydrolysis
CN(C)c1cccc2c(S(=O)(=O)NC(CCCN=C(N)N)C(=O)N3CCCCC3)cccc12 (stereo not drawn) | 0%
CCC1CCN(C(=O)C(CCCN=C(N)N)NS(=O)(=O)c2cccc3c(N(C)C)cccc23)CC1 (stereo not drawn) | 0%
CCCCNC(=O)C(CCCN=C(N)N)NS(=O)(=O)c1cccc2c(N(C)C)cccc12 (stereo not drawn) | 0%
CCCCN(C)C(=O)C(CCCN=C(N)N)NS(=O)(=O)c1cccc2c(N(C)C)cccc12 (stereo not drawn) | 0%
COCCNC(=O)C(CCCN=C(N)N)NS(=O)(=O)c1cccc2c(N(C)C)cccc12 (stereo not drawn) | 0%
